According to ChEMBL document CHEMBL5058577, “EUbOPEN Chemogenomics Library 2 (Multiplex)” (2022):

Test system: HEK-293T
Test: Multiplex assay against HEK293T
Type: toxicity, cell-based
Conditions: human
Outline: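 Hoechst33342, BioTracker Green Microtubule Cytoskeleton Dye, MitoTracker Red and Annexin V Alexa Fluor 680 were added to live cells at seeding, and imaging on a CQ1 microscope at 37°C and 5% CO2 followed compound addition. Gating by CellPathfinder machine learning separated cells into Hoechst high-intensity objects or normal cells, then normal cells into healthy, pyknosed or fragmented nuclei, then pyknosed cells into mitotic or apoptotic. Per cents of healthy-nucleus cells are reported for the tubulin, mitochondrial-mass and membrane-permeability phenotypes.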

[1] = 12 h, 1 µM, compound concentration 1 uM, replicate 1
[2] = 12 h, 1 µM, compound concentration 1 uM, replicate 2
[3] = 12 h, 10 µM, compound concentration 10 uM, replicate 1
[4] = 12 h, 10 µM, compound concentration 10 uM, replicate 2
[5] = 24 h, 1 µM, compound concentration 1 uM, replicate 1
[6] = 24 h, 1 µM, compound concentration 1 uM, replicate 2
[7] = 24 h, 10 µM, compound concentration 10 uM, replicate 1
[8] = 24 h, 10 µM, compound concentration 10 uM, replicate 2
[9] = 48 h, 1 µM, compound concentration 1 uM, replicate 1
[10] = 48 h, 1 µM, compound concentration 1 uM, replicate 2
[11] = 48 h, 10 µM, compound concentration 10 uM, replicate 1
[12] = 48 h, 10 µM, compound concentration 10 uM, replicate 2

CC(C)COc1ccc(CNC(=O)N(Cc2ccc(F)cc2)C2CCN(C)CC2)cc1 [PIMAVANSERIN]
Population Apoptotic (%) [1]: 39% | Population Fragmented Nuclei (%) [1]: 5% | Population Healthy Nuclei (%) [1]: 82% | Population Hoechst High Intensity Objects (%) [1]: 6% | Population Membrane Permeable-Phenotype (%) [1]: 0% | Population Mitochondria Different-Phenotype (%) [1]: 50% | Population Mitotic Cells (%) [1]: 60% | Population Normal (%) [1]: 93% | Population Pyknosed Nuclei (%) [1]: 11% | Population Tubulin-Different-Phenotype (%) [1]: 49% | Total Cell Count [1]: 430 | Population Apoptotic (%) [2]: 54% | Population Fragmented Nuclei (%) [2]: 7% | Population Healthy Nuclei (%) [2]: 74% | Population Hoechst High Intensity Objects (%) [2]: 11% | Population Mitochondria Different-Phenotype (%) [2]: 68% | Population Mitotic Cells (%) [2]: 46% | Population Normal (%) [2]: 88% | Population Pyknosed Nuclei (%) [2]: 18% | Population Tubulin-Different-Phenotype (%) [2]: 35% | Total Cell Count [2]: 311 | Population Apoptotic (%) [3]: 62% | Population Fragmented Nuclei (%) [3]: 10% | Population Healthy Nuclei (%) [3]: 60% | Population Hoechst High Intensity Objects (%) [3]: 19% | Population Membrane Permeable-Phenotype (%) [3]: 0% | Population Mitochondria Different-Phenotype (%) [3]: 89% | Population Mitotic Cells (%) [3]: 37% | Population Normal (%) [3]: 80% | Population Pyknosed Nuclei (%) [3]: 28% | Population Tubulin-Different-Phenotype (%) [3]: 81% | Total Cell Count [3]: 285 | Population Apoptotic (%) [4]: 79% | Population Fragmented Nuclei (%) [4]: 7% | Population Healthy Nuclei (%) [4]: 64% | Population Hoechst High Intensity Objects (%) [4]: 25% | Population Mitochondria Different-Phenotype (%) [4]: 87% | Population Mitotic Cells (%) [4]: 20% | Population Normal (%) [4]: 74% | Population Pyknosed Nuclei (%) [4]: 27% | Population Tubulin-Different-Phenotype (%) [4]: 66% | Total Cell Count [4]: 237 | Population Apoptotic (%) [5]: 33% | Population Fragmented Nuclei (%) [5]: 9% | Population Healthy Nuclei (%) [5]: 77% | Population Hoechst High Intensity Objects (%) [5]: 6% | Population Membrane Permeable-Phenotype (%) [5]: 2% | Population Mitochondria Different-Phenotype (%) [5]: 42% | Population Mitotic Cells (%) [5]: 66% | Population Normal (%) [5]: 93% | Population Pyknosed Nuclei (%) [5]: 13% | Population Tubulin-Different-Phenotype (%) [5]: 40% | Total Cell Count [5]: 553 | Population Apoptotic (%) [6]: 48% | Population Fragmented Nuclei (%) [6]: 4% | Population Healthy Nuclei (%) [6]: 82% | Population Hoechst High Intensity Objects (%) [6]: 8% | Population Membrane Permeable-Phenotype (%) [6]: 0% | Population Mitochondria Different-Phenotype (%) [6]: 55% | Population Mitotic Cells (%) [6]: 51% | Population Normal (%) [6]: 91% | Population Pyknosed Nuclei (%) [6]: 12% | Population Tubulin-Different-Phenotype (%) [6]: 30% | Total Cell Count [6]: 394 | Population Apoptotic (%) [7]: 81% | Population Fragmented Nuclei (%) [7]: 10% | Population Healthy Nuclei (%) [7]: 57% | Population Hoechst High Intensity Objects (%) [7]: 27% | Population Membrane Permeable-Phenotype (%) [7]: 0% | Population Mitochondria Different-Phenotype (%) [7]: 94% | Population Mitotic Cells (%) [7]: 18% | Population Normal (%) [7]: 72% | Population Pyknosed Nuclei (%) [7]: 31% | Population Tubulin-Different-Phenotype (%) [7]: 77% | Total Cell Count [7]: 285 | Population Apoptotic (%) [8]: 84% | Population Fragmented Nuclei (%) [8]: 12% | Population Healthy Nuclei (%) [8]: 54% | Population Hoechst High Intensity Objects (%) [8]: 34% | Population Mitochondria Different-Phenotype (%) [8]: 100% | Population Mitotic Cells (%) [8]: 15% | Population Normal (%) [8]: 65% | Population Pyknosed Nuclei (%) [8]: 32% | Population Tubulin-Different-Phenotype (%) [8]: 69% | Total Cell Count [8]: 215 | Population Apoptotic (%) [9]: 27% | Population Fragmented Nuclei (%) [9]: 13% | Population Healthy Nuclei (%) [9]: 77% | Population Hoechst High Intensity Objects (%) [9]: 5% | Population Membrane Permeable-Phenotype (%) [9]: 1% | Population Mitochondria Different-Phenotype (%) [9]: 31% | Population Mitotic Cells (%) [9]: 72% | Population Normal (%) [9]: 94% | Population Pyknosed Nuclei (%) [9]: 8% | Population Tubulin-Different-Phenotype (%) [9]: 33% | Total Cell Count [9]: 869 | Population Apoptotic (%) [10]: 48% | Population Fragmented Nuclei (%) [10]: 9% | Population Healthy Nuclei (%) [10]: 84% | Population Membrane Permeable-Phenotype (%) [10]: 0% | Population Mitochondria Different-Phenotype (%) [10]: 33% | Population Mitotic Cells (%) [10]: 51% | Population Pyknosed Nuclei (%) [10]: 6% | Population Tubulin-Different-Phenotype (%) [10]: 21% | Total Cell Count [10]: 601 | Population Apoptotic (%) [11]: 75% | Population Fragmented Nuclei (%) [11]: 29% | Population Healthy Nuclei (%) [11]: 30% | Population Hoechst High Intensity Objects (%) [11]: 52% | Population Membrane Permeable-Phenotype (%) [11]: 0% | Population Mitochondria Different-Phenotype (%) [11]: 88% | Population Mitotic Cells (%) [11]: 24% | Population Normal (%) [11]: 47% | Population Pyknosed Nuclei (%) [11]: 40% | Population Tubulin-Different-Phenotype (%) [11]: 58% | Total Cell Count [11]: 235 | Population Apoptotic (%) [12]: 61% | Population Fragmented Nuclei (%) [12]: 31% | Population Hoechst High Intensity Objects (%) [12]: 60% | Population Mitochondria Different-Phenotype (%) [12]: 92% | Population Mitotic Cells (%) [12]: 38% | Population Normal (%) [12]: 40% | Population Pyknosed Nuclei (%) [12]: 37% | Population Tubulin-Different-Phenotype (%) [12]: 64% | Total Cell Count [12]: 205
